# Target: T1, Steryl-sulfatase (Homo sapiens, UniProt P08842)
# T1 sequence (P08842 whole entry): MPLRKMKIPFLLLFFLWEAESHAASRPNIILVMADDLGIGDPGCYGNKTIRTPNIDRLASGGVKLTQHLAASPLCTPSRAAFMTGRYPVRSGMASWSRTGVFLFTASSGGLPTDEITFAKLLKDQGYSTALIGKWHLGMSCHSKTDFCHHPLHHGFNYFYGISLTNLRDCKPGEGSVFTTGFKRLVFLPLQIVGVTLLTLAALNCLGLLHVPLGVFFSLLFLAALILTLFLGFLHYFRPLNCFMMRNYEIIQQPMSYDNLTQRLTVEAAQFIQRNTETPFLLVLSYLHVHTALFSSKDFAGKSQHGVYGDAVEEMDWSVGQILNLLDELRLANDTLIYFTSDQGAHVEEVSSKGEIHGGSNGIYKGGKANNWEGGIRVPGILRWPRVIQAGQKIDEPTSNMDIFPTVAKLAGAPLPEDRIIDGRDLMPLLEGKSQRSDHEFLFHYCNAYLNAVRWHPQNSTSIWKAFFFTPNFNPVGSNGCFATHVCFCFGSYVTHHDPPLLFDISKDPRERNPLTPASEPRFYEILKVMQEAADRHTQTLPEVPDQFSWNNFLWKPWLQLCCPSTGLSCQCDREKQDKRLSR
# Experiment: Mixed type inhibition of steroid sulfatase using 4-methylumbelliferyl sulfate as substrate by Lineweaver-Burk plot analysis
# Outline: (§1)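 Kinetics used purified human placental STS at 10 nM final, 25 °C. Inhibitor was fixed at 75, 50 or 25 nM final (plus an inhibitor-free control) against 4-MUS from 83.3 to 500 μM final, in 0.1 M Tris-HCl pH 7.0. Initial rates (RFU/s) were measured by fluorescence in triplicate and plotted as Lineweaver–Burk. Slopes and intercepts were replotted with mixed-type equations to give Ki and αKi.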
row,Ki [nM],SMILES
1,23,C[C@]12CC[C@@H]3c4ccc(O)cc4CC[C@H]3[C@@H]1CC[C@@H]2NS(=O)(=O)c1cccc(Br)c1

# Target: T1, Steryl-sulfatase
# Experiment: Inhibition of steroid sulfatase using 4-methylumbelliferyl sulfate as substrate by Lineweaver-Burk plot analysis
# Outline: as §1
row,Ki [nM],SMILES
1,23,C[C@]12CC[C@@H]3c4ccc(O)cc4CC[C@H]3[C@@H]1CC[C@@H]2NS(=O)(=O)c1cccc(Br)c1

# Target: T2, Steryl-sulfatase (Homo sapiens) (UniProt P08842)
# T2 sequence (whole entry): T1 sequence (P08842 whole entry)
# Experiment: Ratio of 17beta-3'-trifluoromethylbenzylest radiol IC50 to compound IC50 for steroid sulfatase
row,Ratio IC50,SMILES
1,6,C[C@]12CC[C@@H]3c4ccc(O)cc4CC[C@H]3[C@@H]1CC[C@@H]2NS(=O)(=O)c1cccc(C(F)(F)F)c1

# Target: T1, Steryl-sulfatase
# Experiment: Inhibition of steroid sulfatase using 4-methylumbelliferyl sulfate as substrate after 10 mins by spectrofluorimeter plate reader
# Outline: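 Human placental STS, purified, used at 10 nM final with 200 μM 4-MUS (Km level). Assay buffer 0.1 M Tris-HCl pH 7.0, 0.01% Triton X-100, 5% DMSO, 25 °C. Inhibitor dilutions in DMSO/Tris (1:1), enzyme added last. 4-MU release read by fluorescence (ex 360, em 460) over 10 min, in triplicate. IC50 from percent activity vs log[I], fitted with a slope-factor equation plus background term.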
row,SMILES,IC50 [nM]
1,C[C@]12CC[C@@H]3c4ccc(O)cc4CC[C@H]3[C@@H]1CC[C@@H]2NS(=O)(=O)c1ccccc1Br,493
2,CC(C)(C)c1ccc(S(=O)(=O)N[C@H]2CC[C@H]3[C@@H]4CCc5cc(O)ccc5[C@H]4CC[C@]23C)cc1,18
3,CCCCCc1ccc(S(=O)(=O)N[C@H]2CC[C@H]3[C@@H]4CCc5cc(O)ccc5[C@H]4CC[C@]23C)cc1,51
4,CCCc1ccc(S(=O)(=O)N[C@H]2CC[C@H]3[C@@H]4CCc5cc(O)ccc5[C@H]4CC[C@]23C)cc1,44
5,CC(C)c1ccc(S(=O)(=O)N[C@H]2CC[C@H]3[C@@H]4CCc5cc(O)ccc5[C@H]4CC[C@]23C)cc1,62
6,C[C@]12CC[C@@H]3c4ccc(O)cc4CC[C@H]3[C@@H]1CC[C@@H]2NS(=O)(=O)c1ccc(Br)cc1,190
7,C[C@]12CC[C@@H]3c4ccc(O)cc4CC[C@H]3[C@@H]1CC[C@@H]2NS(=O)(=O)Cc1ccccc1,364
8,CCCCc1ccc(S(=O)(=O)N[C@H]2CC[C@H]3[C@@H]4CCc5cc(O)ccc5[C@H]4CC[C@]23C)cc1,26
9,C[C@]12CC[C@@H]3c4ccc(O)cc4CC[C@H]3[C@@H]1CC[C@@H]2NS(=O)(=O)c1ccc(Oc2ccccc2)cc1,39
10,C[C@]12CC[C@@H]3c4ccc(O)cc4CC[C@H]3[C@@H]1CC[C@@H]2NC(=O)c1cccc(C(F)(F)F)c1,749
11,C[C@]12CC[C@@H]3c4ccc(O)cc4CC[C@H]3[C@@H]1CC[C@@]2(O)Cc1cccc(C(F)(F)F)c1,126
12,C[C@]12CC[C@@H]3c4ccc(O)cc4CC[C@H]3[C@@H]1CC[C@@H]2NS(=O)(=O)c1ccc2ccccc2c1,20
13,C[C@]12CC[C@@H]3c4ccc(O)cc4CC[C@H]3[C@@H]1CC[C@@H]2NS(=O)(=O)c1ccc(C(F)(F)F)cc1,73
14,Cc1ccc(S(=O)(=O)O[C@H]2CC[C@H]3[C@@H]4CCc5cc(O)ccc5[C@H]4CC[C@]23C)cc1,293
15,C[C@]12CC[C@@H]3c4ccc(O)cc4CC[C@H]3[C@@H]1CC[C@@]2(O)Cc1ccc2ccccc2c1,120
16,C[C@]12CC[C@@H]3c4ccc(O)cc4CC[C@H]3[C@@H]1CC[C@@H]2NS(=O)(=O)c1ccc(-c2ccccc2)cc1,9
17,C[C@]12CC[C@@H]3c4ccc(O)cc4CC[C@H]3[C@@H]1CC[C@@]2(O)Cc1ccc(-c2ccccc2)cc1,35
18,Cc1ccc(CS(=O)(=O)N[C@H]2CC[C@H]3[C@@H]4CCc5cc(O)ccc5[C@H]4CC[C@]23C)cc1,261

# Continued, values first:
row,IC50 [nM],SMILES
1,25,C[C@]12CC[C@@H]3c4ccc(O)cc4CC[C@H]3[C@@H]1CC[C@@H]2NS(=O)(=O)c1cccc(Br)c1
2,65,Cc1cccc(S(=O)(=O)N[C@H]2CC[C@H]3[C@@H]4CCc5cc(O)ccc5[C@H]4CC[C@]23C)c1
3,112,C[C@]12CC[C@@H]3c4ccc(O)cc4CC[C@H]3[C@@H]1CC[C@@H]2NS(=O)(=O)c1cccc(F)c1
4,137,C[C@]12CC[C@@H]3c4ccc(O)cc4CC[C@H]3[C@@H]1CC[C@@H]2NS(=O)(=O)c1cccc(C#N)c1
5,271,C[C@]12CC[C@@H]3c4ccc(O)cc4CC[C@H]3[C@@H]1CC[C@@H]2NS(=O)(=O)c1ccc(Cl)cc1
6,207,Cc1ccc(S(=O)(=O)N[C@H]2CC[C@H]3[C@@H]4CCc5cc(O)ccc5[C@H]4CC[C@]23C)cc1
7,341,Cc1ccc(S(=O)(=O)N[C@@H]2CC[C@H]3[C@@H]4CCc5cc(O)ccc5[C@H]4CC[C@]23C)cc1
8,23,C[C@]12CC[C@@H]3c4ccc(O)cc4CC[C@H]3[C@@H]1CC[C@@H]2NS(=O)(=O)c1cccc(C(F)(F)F)c1
9,90,C[C@]12CC[C@@H]3c4ccc(O)cc4CC[C@H]3[C@@H]1CC[C@@H]2NS(=O)(=O)c1cccc([N+](=O)[O-])c1
10,74,C[C@]12CC[C@@H]3c4ccc(O)cc4CC[C@H]3[C@@H]1CC[C@@H]2NS(=O)(=O)c1cccc(OC(F)(F)F)c1
11,343,C[C@]12CC[C@@H]3c4ccc(O)cc4CC[C@H]3[C@@H]1CC[C@@H]2NS(=O)(=O)c1ccccc1
12,479,C[C@]12CC[C@@H]3c4ccc(O)cc4CC[C@H]3[C@@H]1CC[C@@H]2NS(=O)(=O)c1ccc(F)cc1
13,193,COc1cccc(S(=O)(=O)N[C@H]2CC[C@H]3[C@@H]4CCc5cc(O)ccc5[C@H]4CC[C@]23C)c1
14,67,C[C@]12CC[C@@H]3c4ccc(O)cc4CC[C@H]3[C@@H]1CC[C@@H]2NS(=O)(=O)c1cccc(Cl)c1

# From ChEMBL document CHEMBL1944519 (Bioorg Med Chem, 2012)
